This is a sample that favours compounds with a hit; in the whole collection about 1.5% have one here.
EBI2 block: EBI2 receptor antagonists, beta-arrestin recruitment, primary screen, cell-based, luminescence, 7a,25-OHC stimulation, uHTS | G-protein coupled receptor 183 (Homo sapiens), P32249 | 7a,25-OHC stimulated | inhibition, % at 5 µM | hit rate 0.81% among 360,000; in the data active means inhibition above about 38%;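 further: enzyme fragment complementation signal reports receptor beta-arrestin coupling in cells; 0% = agonist plus DMSO wells and 100% = wells without agonist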
CCR6 antagonist: CCR6 receptor antagonists, primary screen, cell-based, CHO-K1, luminescence, beta-arrestin, uHTS. C-C chemokine receptor type 6 (Homo sapiens), P51684. CHO-K1 CCR6 PathHunter beta-arrestin, CCL20-stimulated. inhibition, % at 20 µM. hit rate 0.49% among 340,000. AID 493098, 2011;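 active means compounds whose inhibition of the agonist-driven luminescence signal at 20 µM reaches about 50%, limit read from the data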;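 further: cells stimulated with CCL20 at 14 nM final; plate controls were DMSO with CCL20 for no effect and DMSO without agonist for full effect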
Target sequence (P51684 whole entry, looked up): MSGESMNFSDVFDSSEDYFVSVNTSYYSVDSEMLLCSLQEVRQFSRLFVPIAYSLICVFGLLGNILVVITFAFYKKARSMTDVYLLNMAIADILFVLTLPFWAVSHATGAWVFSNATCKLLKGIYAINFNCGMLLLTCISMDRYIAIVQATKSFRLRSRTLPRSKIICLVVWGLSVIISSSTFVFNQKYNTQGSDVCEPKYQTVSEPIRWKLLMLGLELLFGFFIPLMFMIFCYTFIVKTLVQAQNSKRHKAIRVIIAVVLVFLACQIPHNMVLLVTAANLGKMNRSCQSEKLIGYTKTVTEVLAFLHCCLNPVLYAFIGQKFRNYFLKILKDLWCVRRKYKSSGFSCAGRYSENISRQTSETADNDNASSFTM
APJ antag: antagonists of human apelin receptor APJ, primary screen, CHO-K1 cells, beta-arrestin complementation, luminescence; P35414; inhibition, % at 20 µM; hit rate 0.32% among 330,000; AID 2521, 2010;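 active means inhibition above about 40% at 20 µM, limit read from the data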;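 further: cells challenged with 10 nM apelin-13 agonist together with compound; plate controls were apelin-13 plus DMSO wells for no effect and DMSO wells lacking apelin-13 for full effect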
CXCR6 inh: CXCR6 receptor inhibitors, primary screen, cell-based, beta-arrestin, luminescence, CHO-K1 PathHunter, 1536-well. C-X-C chemokine receptor type 6 (Homo sapiens), O00574. inhibition, % at 20 µM. hit rate 0.36% among 360,000. AID 602244, 2012; in the data active means inhibition above about 34%, passing the limit was not always enough;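 further: antagonist mode with CXCL16 agonist at 10 nM final; 0% = 10 nM CXCL16 with DMSO and 100% = unstimulated wells without agonist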
Target sequence (O00574 whole entry, looked up): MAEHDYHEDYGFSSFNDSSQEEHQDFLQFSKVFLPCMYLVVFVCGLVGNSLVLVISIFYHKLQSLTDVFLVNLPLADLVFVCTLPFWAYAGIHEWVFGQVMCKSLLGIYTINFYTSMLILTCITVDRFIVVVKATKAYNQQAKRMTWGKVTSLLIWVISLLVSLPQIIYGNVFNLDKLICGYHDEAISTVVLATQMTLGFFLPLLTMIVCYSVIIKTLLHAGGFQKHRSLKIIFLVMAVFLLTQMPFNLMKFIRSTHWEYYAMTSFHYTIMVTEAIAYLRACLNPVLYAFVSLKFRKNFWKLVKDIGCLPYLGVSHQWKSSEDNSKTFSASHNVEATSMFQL
APJ ag: agonists of human apelin receptor APJ, primary screen, CHO-K1 cells, PathHunter beta-arrestin, luminescence | P35414 | 0% DMSO wells, 100% apelin | activation, % at 20 µM | hit rate 0.11% among 330,000 | AID 2520, 2010;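 active means activation more than six SD over the plate average, tested at 20 µM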;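 further: 0% = DMSO alone and 100% = apelin-13 at 10 nM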
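Incubation: overnight seeding, 90 min compound at 25 °C, 1 h detection; test system: PathHunter CHO-K1 APJ (AGTRL-1) beta-arrestin reporter cells; amount: 1000 cells/well; doses: one dose, 20 µM compound, 1% DMSO; measured by: beta-gal luminescence; measure: agonist-driven arrestin binding to APJ; benchmarks: negative DMSO alone, positive Apelin-13 at 10 nM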
Starred values were filed as active, the others as inactive; / = no result given; ! = not confirmed by another sample.

SMILES | EBI2 block | CCR6 antagonist | APJ antag | CXCR6 inh | APJ ag
O=S1(=O)N[C@@H](c2ccccc2)COc2cc(Br)ccc21 | 1 | / | / | -8 | /
O=C(O)C(Cc1c[nH]c2ccccc12)N1C(=O)C2C3c4ccccc4C(c4ccccc43)[C@@H]2C1=O (stereo partly drawn) | -2 | 7 | 8 | 0 | -1
CC(C)(C)c1ccc(C(=O)Nc2ccc(O)c3c(=O)cc(-c4ccccc4Cl)oc23)cc1 | -13 | -1 | 4 | -4 | 0
Cc1ccc(C)c(S(=O)(=O)N2CCN(C(=O)CCNS(=O)(=O)c3ccc(C)c(C)c3)CC2)c1 | 7 | -10 | 15 | -3 | -1
C#CCn1cc(CNC[C@H]2O[C@@H](n3cnc4c(=O)[nH]c(N)nc43)[C@H](O)[C@@H]2O)c2ccccc21 | 4 | / | / | -3 | /
Cc1[nH][nH]c(=O)c1C(c1c(C)[nH][nH]c1=O)c1cn(Cc2ccc(Cl)c(Cl)c2)c2ccccc12 | 31 | 77* | / | 54* | /
CCN1CCN(S(=O)(=O)c2ccc(Cl)c(C(=O)N(C)CCOc3ccc(Cl)cc3)c2)CC1 | -2 | 4 | 14 | -8 | 2
COc1ccc(-c2noc(C3CCCN(C(=O)Nc4ccccc4)C3)n2)cc1 (stereo not drawn) | -4 | 4 | -16 | -9 | -2
CCCCN(C(=O)c1cc2ccccc2o1)c1c(N)n(CCC)c(=O)[nH]c1=O | -3 | 2 | 6 | -2 | 0
CN1CCN(S(=O)(=O)c2cccc(C(=O)NCc3ccccc3Cl)c2)CC1 | -6 | 8 | 9 | 3 | -4
Cc1ccc(CN2C(=O)C(Cc3ccccc3)Nc3ncnc(N4CCCCC4)c32)cc1 (stereo not drawn) | 12 | 51* | 39 | 41*! | -4
CC(=O)Nc1cc(-c2ccc(N)cc2)cn2c(-c3cccc(C(F)(F)F)c3)cnc12 | 9 | / | / | -3 | /
O=C(N/N=C/c1cc([N+](=O)[O-])ccc1O)C12CC3CC(CC(C3)C1)C2 | 79* | 71* | 31 | 40 | -10
O=Cc1ccc(O)c2ncccc12 | 3 | 45 | -3 | 47* | 0
O=C(CSc1ccc([N+](=O)[O-])cc1)Nc1ccccc1N1CCOCC1 | 12 | 12 | 4 | 1 | 0
Oc1[nH]c2ccccc2c1N=Nc1ccccc1 | 3 | 18 | 18 | 12 | -5
Cc1cc(/C=C\c2ccc3cc(N(C)C)ccc3[n+]2C)c(C)n1-c1ccccc1 | -8 | 51* | 11 | 22 | 14
C#CC(=O)N(c1cc(OC)ccc1OC)C(C(=O)NC1CCCC1)c1cccs1 (stereo not drawn) | 50* | 12 | 12 | 13 | 2
O=C(NCCC1=CCCCC1)c1[nH]c(C(F)(F)F)nc1-c1ccccc1 | -3 | / | / | 0 | /
O=C(O)c1ccccc1NS(=O)(=O)c1ccc(N/N=C/c2ccc(O)c(O)c2)c([N+](=O)[O-])c1 | 6 | 50* | / | 22 | /
O=C1N=c2ccccc2=C1c1sc(Nc2ccc(O)cc2)nc1O | 4 | 57* | / | 50* | /
CCc1nc(SCC(=O)Nc2ccccc2Cl)n[nH]1 | -4 | 1 | -23 | -4 | 0
O=C(NCCc1ccccc1)C1CCC(Cn2c(=O)c3ccccc3n(Cc3cccc(Cl)c3)c2=O)CC1 (stereo not drawn) | 24 | 11 | 5 | 16 | -4
O=C(c1ccc([N+](=O)[O-])cc1)N1CCN(Cc2ccccc2)CC1 | 16 | 8 | 2 | -2 | -3
NS(=O)(=O)c1ccc(N2CCN(C(=O)C3COc4ccccc4O3)CC2)nc1 (stereo not drawn) | 1 | 5 | -54 | 1 | -6
SMILES | EBI2 block | CCR6 antagonist | APJ antag | CXCR6 inh | APJ ag
Cc1cc(NCC(=O)Nc2ccc(C)c(S(=O)(=O)N3CCOCC3)c2)ccc1Br | -10 | / | / | -7 | /
NC(=O)NC(=O)COC(=O)/C=C/c1cccs1 | -4 | 7 | 0 | -2 | -1
O=C(O)CCCN1C(=O)/C(=C\c2ccc(-c3nc4ccccc4s3)o2)SC1=S | 31 | 24 | 11 | 43* | -6
c1cc2c(cc1C1CCCCC1)c1c3n2CCCNC3CCC1 (stereo not drawn) | -17 | 71* | -4 | 4 | 0
COc1ccccc1N1C(=O)C=C(Sc2nc(C)cc(C)n2)C1=O | 3 | 94* | -11 | 11 | -2
C=C(CN(C)C)C(=O)c1cc(OC)c(OC)cc1OC | 13 | 63* | / | 38* | /
Cc1ccc(C(=O)NNC(=O)CCCN2C(=O)/C(=C/c3ccccc3Cl)SC2=S)cc1 | 66* | 4 | 10 | -10 | -2
Nc1c(Cl)cc2c(c1Oc1ccccc1)C(=O)c1ccccc1C2=O | 10 | 22 | 6 | 38* | 2
CC1(C)C(=O)C=CC(=O)C(C)(C)C(=O)C=CC(=O)C(C)(C)C2=CC=C(O2)C(C)(C)C(=O)C=CC1=O | -2 | 55* | / | 4 | /
COc1ccc(-c2nc(-c3ccc4c(c3)OCO4)[nH]c2-c2ccc(OC)cc2)cc1 | 48* | 17 | 17 | 4 | 2
CCN1CCN(C(c2cccs2)C(C)NS(=O)(=O)c2ccc(C)cc2)CC1 (stereo not drawn) | 1 | 6 | 1 | -1 | -2
CCC(C)[C@H]1CNC(=S)N1CCc1cccc2ccccc12 (stereo partly drawn) | 46* | 16 | 22 | 10 | 1
COc1ccc(Oc2nc(-c3ccncc3)nc3ccccc23)cc1 | 21 | 4 | -1 | 6 | 0
COc1cc(/C=N/N=C(N)N)ccc1OCc1ccccc1Cl | -20 | 0 | -21 | -11 | 22*
CN(C)c1nc(-c2ccccc2)c2cnn(Cc3ccccc3)c2n1 | 6 | 18 | 16 | 8 | -5
O=C(c1nnsc1S(=O)c1ccc(Cl)cc1)N1CCOCC1 (stereo not drawn) | 27 | 74* | 24 | 67* | -1
CC(=O)N1CCOc2ccc(S(=O)(=O)NC(C)c3ccccc3)cc21 (stereo not drawn) | -7 | -7 | -17 | -8 | -1
Cc1ccc(SC2=C(Sc3ccc(C)cc3)C(=O)c3ccccc3C2=O)cc1 | 14 | 45 | -11 | -9 | 9
CCCOCc1ccc(O)c2ncccc12 | 46* | 7 | -16 | 13 | -2
COc1cc(OC)cc(C(=O)NNC(=O)CCNS(=O)(=O)c2ccc(Br)cc2)c1 | -6 | 12 | -12 | 2 | 1
CCOC(=O)c1ccc(N=c2sc(C(=O)OC)cc(=O)n2Cc2ccco2)cc1 | 58* | 9 | 10 | 6 | 3
CS(=O)(=O)c1ccc(S(=O)CC(=O)Oc2ccc(Cl)cc2)c([N+](=O)[O-])c1 (stereo not drawn) | / | 61* | -9 | / | -4

High-throughput results: PubChem BioAssay, Sanford-Burnham Center for Chemical Genomics
